Peptide text beside a SMILES is read from it.
What follows are molecules tested against Integrin alpha-IIb/beta-3 (Homo sapiens, UniProt P08514+P05106) (assay: Concentration required to inhibit adenosine diphosphate (ADP) induced aggregation of human platelets by 50% in vitro.).
In short: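 PRP obtained by centrifugation and adjusted to […]. PRP stirred at 1000 rpm and prewarmed 2 min at 37 °C with compound. Submaximal ADP added; light-transmittance aggregometry.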

Integrin alpha-IIb/beta-3, sequence (P05106 27-788 limits assumed): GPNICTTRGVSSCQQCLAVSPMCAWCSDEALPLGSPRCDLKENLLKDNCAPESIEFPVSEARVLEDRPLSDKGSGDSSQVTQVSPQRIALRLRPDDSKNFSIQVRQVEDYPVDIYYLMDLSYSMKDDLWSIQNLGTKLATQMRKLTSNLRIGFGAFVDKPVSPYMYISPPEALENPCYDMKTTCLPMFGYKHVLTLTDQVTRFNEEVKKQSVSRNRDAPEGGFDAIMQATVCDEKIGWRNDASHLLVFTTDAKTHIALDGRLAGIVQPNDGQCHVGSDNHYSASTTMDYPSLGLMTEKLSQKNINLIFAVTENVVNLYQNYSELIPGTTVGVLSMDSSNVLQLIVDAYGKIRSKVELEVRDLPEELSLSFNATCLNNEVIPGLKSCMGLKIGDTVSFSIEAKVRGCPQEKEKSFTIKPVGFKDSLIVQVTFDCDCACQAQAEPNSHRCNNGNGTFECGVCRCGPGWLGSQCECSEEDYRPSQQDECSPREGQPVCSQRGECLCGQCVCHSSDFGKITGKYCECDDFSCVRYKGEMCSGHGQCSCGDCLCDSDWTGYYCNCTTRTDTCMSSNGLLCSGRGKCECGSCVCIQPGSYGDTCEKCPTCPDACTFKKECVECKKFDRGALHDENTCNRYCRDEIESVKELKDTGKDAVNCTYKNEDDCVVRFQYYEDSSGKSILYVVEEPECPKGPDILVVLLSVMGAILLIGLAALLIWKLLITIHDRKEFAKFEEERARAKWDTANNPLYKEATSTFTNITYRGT
Integrin alpha-IIb/beta-3, sequence (P08514 32-887 limits assumed): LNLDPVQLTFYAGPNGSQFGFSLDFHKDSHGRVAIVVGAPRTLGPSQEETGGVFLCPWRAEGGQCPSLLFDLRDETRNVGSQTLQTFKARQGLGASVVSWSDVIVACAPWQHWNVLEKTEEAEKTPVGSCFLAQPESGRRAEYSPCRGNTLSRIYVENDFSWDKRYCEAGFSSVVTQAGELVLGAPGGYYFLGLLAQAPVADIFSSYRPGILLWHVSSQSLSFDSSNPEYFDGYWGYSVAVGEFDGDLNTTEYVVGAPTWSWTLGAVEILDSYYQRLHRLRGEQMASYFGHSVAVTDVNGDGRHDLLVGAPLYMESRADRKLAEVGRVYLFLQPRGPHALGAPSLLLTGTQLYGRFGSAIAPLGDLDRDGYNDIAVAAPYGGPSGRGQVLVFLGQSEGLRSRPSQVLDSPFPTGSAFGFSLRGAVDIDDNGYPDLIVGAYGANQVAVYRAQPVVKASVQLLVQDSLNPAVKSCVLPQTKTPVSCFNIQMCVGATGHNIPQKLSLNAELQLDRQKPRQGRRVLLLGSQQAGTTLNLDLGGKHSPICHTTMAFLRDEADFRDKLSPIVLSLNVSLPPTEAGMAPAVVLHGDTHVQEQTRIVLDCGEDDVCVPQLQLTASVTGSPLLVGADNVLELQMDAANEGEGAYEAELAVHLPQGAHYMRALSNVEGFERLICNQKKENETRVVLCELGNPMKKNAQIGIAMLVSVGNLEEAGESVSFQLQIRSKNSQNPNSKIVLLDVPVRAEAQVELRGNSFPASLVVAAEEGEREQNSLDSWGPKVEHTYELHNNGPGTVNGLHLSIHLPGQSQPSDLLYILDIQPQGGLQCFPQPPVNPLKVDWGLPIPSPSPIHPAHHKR
Integrin alpha-IIb/beta-3, sequence (P08514 891-1039 limits assumed): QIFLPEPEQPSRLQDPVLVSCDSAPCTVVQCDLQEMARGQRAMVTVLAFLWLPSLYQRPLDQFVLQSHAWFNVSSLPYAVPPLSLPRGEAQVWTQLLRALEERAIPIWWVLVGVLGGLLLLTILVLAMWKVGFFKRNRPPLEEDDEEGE

| IC50 [nM] | SMILES |
| --- | --- |
| 110 | N=C(N)c1ccc(C(=O)NCC(=O)N2CCN(CC(=O)O)C(=O)[C@@H]2CC(=O)O)cc1 |
| 90 | COC(=O)CC[C@H]1C(=O)N(CC(=O)O)CCN1C(=O)CNC(=O)c1ccc(C(=N)N)cc1 [3-{(S)-1-[2-(4-Carbamimidoyl-benzoylamino)-acetyl]-4-carboxymethyl-3-oxo-piperazin-2-yl}-propionic acid methyl ester] |
| 150 | NCCc1ccc(C(=O)NCC(=O)N2CCN(CC(=O)O)C(=O)C2)cc1 [(4-{2-[4-(2-Amino-ethyl)-benzoylamino]-acetyl}-2-oxo-piperazin-1-yl)-acetic acid] |
| 740 | N=C(N)c1ccc(C(=O)NCC(=O)N2CCN(CC(=O)O)C(=O)[C@@H]2CC(N)=O)cc1 [{(S)-4-[2-(4-Carbamimidoyl-benzoylamino)-acetyl]-3-carbamoylmethyl-2-oxo-piperazin-1-yl}-acetic acid] |
| 4100 | N=C(N)c1ccc(C(=O)NCC(=O)N2CCN([C@@H](Cc3ccccc3)C(=O)O)C(=O)[C@@H]2CC(=O)O)cc1 [(S)-2-{(S)-4-[2-(4-Carbamimidoyl-benzoylamino)-acetyl]-3-carboxymethyl-2-oxo-piperazin-1-yl}-3-phenyl-propionic acid] |
| 120 | COC(=O)CC[C@H]1C(=O)N(CC(=O)O)CCN1C(=O)CNC(=O)c1ccc(CCN)cc1 [3-((S)-1-{2-[4-(2-Amino-ethyl)-benzoylamino]-acetyl}-4-carboxymethyl-3-oxo-piperazin-2-yl)-propionic acid methyl ester] |
| 800 | N=C(N)N1CCC(C(=O)NCC(=O)N2CCN(CC(=O)O)C(=O)[C@@H]2CC(=O)O)CC1 [((S)-1-{2-[(1-Carbamimidoyl-piperidine-4-carbonyl)-amino]-acetyl}-4-carboxymethyl-3-oxo-piperazin-2-yl)-acetic acid] |
| 580 | COC(=O)C[C@@H]1C(=O)N(CC(=O)O)CCN1C(=O)CNC(=O)c1ccc(C(=N)N)cc1 [{(R)-4-[2-(4-Carbamimidoyl-benzoylamino)-acetyl]-3-methoxycarbonylmethyl-2-oxo-piperazin-1-yl}-acetic acid] |
| 110 | N=C(N)c1ccc(C(=O)NCC(=O)N2CCN(CC(=O)O)C(=O)[C@@H]2Cc2ccccc2)cc1 [{(S)-3-Benzyl-4-[2-(4-carbamimidoyl-benzoylamino)-acetyl]-2-oxo-piperazin-1-yl}-acetic acid] |
| 11000 | CN(C)C(N)=Nc1ccc(C(=O)NCC(=O)N2CCN(CC(=O)O)C(=O)[C@@H]2CC(=O)O)cc1 [((S)-4-Carboxymethyl-1-{2-[4-(N',N'-dimethyl-guanidino)-benzoylamino]-acetyl}-3-oxo-piperazin-2-yl)-acetic acid] |
| 30000 | N=C(N)c1ccc(C(=O)NCC(=O)N2CCN(CCC(=O)O)C(=O)[C@@H]2CC(=O)O)cc1 [3-{(S)-4-[2-(4-Carbamimidoyl-benzoylamino)-acetyl]-3-carboxymethyl-2-oxo-piperazin-1-yl}-propionic acid] |
| 3600 | N=C(N)NCCCCC(=O)NCC(=O)N1CCN(CC(=O)O)C(=O)[C@@H]1CC(=O)O [{(S)-4-Carboxymethyl-1-[2-(5-guanidino-pentanoylamino)-acetyl]-3-oxo-piperazin-2-yl}-acetic acid] |
| 1500 | C[C@@H](C(=O)O)N1CCN(C(=O)CNC(=O)c2ccc(C(=N)N)cc2)[C@@H](CC(=O)O)C1=O [(S)-2-{(S)-4-[2-(4-Carbamimidoyl-benzoylamino)-acetyl]-3-carboxymethyl-2-oxo-piperazin-1-yl}-propionic acid] |
| 1200 | N=C(N)c1ccc(CC(=O)NCC(=O)N2CCN(CC(=O)O)C(=O)[C@@H]2CC(=O)O)cc1 [((S)-1-{2-[2-(4-Carbamimidoyl-phenyl)-acetylamino]-acetyl}-4-carboxymethyl-3-oxo-piperazin-2-yl)-acetic acid] |
| 30000 | N=C(N)c1ccc(C(=O)NCC(=O)N2CCN(CC(N)=O)C(=O)[C@@H]2CC(=O)O)cc1 [{(S)-1-[2-(4-Carbamimidoyl-benzoylamino)-acetyl]-4-carbamoylmethyl-3-oxo-piperazin-2-yl}-acetic acid] |
| 1100 | N=C(N)NCC1CCC(C(=O)NCC(=O)N2CCN(CC(=O)O)C(=O)[C@@H]2CC(=O)O)CC1 (stereo partly drawn) [((S)-4-Carboxymethyl-1-{2-[(4-guanidinomethyl-cyclohexanecarbonyl)-amino]-acetyl}-3-oxo-piperazin-2-yl)-acetic acid] |
| 130 | NCCc1ccc(C(=O)NCC(=O)N2CCN(CC(=O)O)C(=O)[C@@H]2CC(=O)O)cc1 [((S)-1-{2-[4-(2-Amino-ethyl)-benzoylamino]-acetyl}-4-carboxymethyl-3-oxo-piperazin-2-yl)-acetic acid] |
| 2300 | COC(=O)CC[C@H]1C(=O)N(CC(=O)O)CCN1C(=O)CNC(=O)c1ccc(CCN(C)C)cc1 [3-((S)-4-Carboxymethyl-1-{2-[4-(2-dimethylamino-ethyl)-benzoylamino]-acetyl}-3-oxo-piperazin-2-yl)-propionic acid methyl ester] |
| 2600 | COC(=O)CN1CCN(C(=O)CNC(=O)c2ccc(C(=N)N)cc2)[C@@H](CC(=O)O)C1=O [{(S)-1-[2-(4-Carbamimidoyl-benzoylamino)-acetyl]-4-methoxycarbonylmethyl-3-oxo-piperazin-2-yl}-acetic acid] |
| 560 | N=C(N)NCc1ccc(C(=O)NCC(=O)N2CCN(CC(=O)O)C(=O)[C@@H]2CC(=O)O)cc1 [{(S)-4-Carboxymethyl-1-[2-(4-guanidinomethyl-benzoylamino)-acetyl]-3-oxo-piperazin-2-yl}-acetic acid] |
| 350 | NC(N)=Nc1ccc(C(=O)NCC(=O)N2CCN(CC(=O)O)C(=O)[C@@H]2CC(=O)O)cc1 [{(S)-4-Carboxymethyl-1-[2-(4-guanidino-benzoylamino)-acetyl]-3-oxo-piperazin-2-yl}-acetic acid] |
| 94 | N=C(N)c1ccc(C(=O)NCC(=O)N2CCN(CC(=O)O)C(=O)C2)cc1 [{4-[2-(4-Carbamimidoyl-benzoylamino)-acetyl]-2-oxo-piperazin-1-yl}-acetic acid] |
| 110 | NCCc1ccc(C(=O)NCC(=O)N2CCN(CC(=O)O)C(=O)[C@@H]2CCC(=O)O)cc1 [3-((S)-1-{2-[4-(2-Amino-ethyl)-benzoylamino]-acetyl}-4-carboxymethyl-3-oxo-piperazin-2-yl)-propionic acid] |
| 78 | COC(=O)C[C@H]1C(=O)N(CC(=O)O)CCN1C(=O)CNC(=O)c1ccc(CCN)cc1 [((S)-4-{2-[4-(2-Amino-ethyl)-benzoylamino]-acetyl}-3-methoxycarbonylmethyl-2-oxo-piperazin-1-yl)-acetic acid] |
| 52 | N=C(N)c1ccc(C(=O)NCC(=O)N2CCN(CC(=O)O)C(=O)[C@@H]2CCC(=O)O)cc1 [3-{(S)-1-[2-(4-Carbamimidoyl-benzoylamino)-acetyl]-4-carboxymethyl-3-oxo-piperazin-2-yl}-propionic acid] |
| 48000 | NC(N)=NCCC[C@H](N)C(=O)NCC(=O)N[C@@H](CC(=O)O)C(=O)N[C@@H](Cc1ccccc1)C(=O)O [(R)-3-[2-((S)-2-Amino-5-guanidino-pentanoylamino)-acetylamino]-N-((S)-1-carboxy-2-phenyl-ethyl)-succinamic acid] (H-RGDF-OH) |
| 13000 | N=C(N)c1cccc(C(=O)NCC(=O)N2CCN(CC(=O)O)C(=O)[C@@H]2CC(=O)O)c1 [{(S)-1-[2-(3-Carbamimidoyl-benzoylamino)-acetyl]-4-carboxymethyl-3-oxo-piperazin-2-yl}-acetic acid] |
| 1030 | NCCCc1ccc(C(=O)NCC(=O)N2CCN(CC(=O)O)C(=O)[C@@H]2CC(=O)O)cc1 [((S)-1-{2-[4-(3-Amino-propyl)-benzoylamino]-acetyl}-4-carboxymethyl-3-oxo-piperazin-2-yl)-acetic acid] |
| 2500 | CN(C)CCc1ccc(C(=O)NCC(=O)N2CCN(CC(=O)O)C(=O)[C@@H]2CCC(=O)O)cc1 [3-((S)-4-Carboxymethyl-1-{2-[4-(2-dimethylamino-ethyl)-benzoylamino]-acetyl}-3-oxo-piperazin-2-yl)-propionic acid] |
